The test system of one data set is SARS-CoV-2. In words: Antiviral activity in Vero E6 cells. The format is cell-based. Conditions: for antiviral activity relative to nirmatrelvir: EC50 against SARS-CoV-2 compared with nirmatrelvir.
A short description of data set [1]: Liver microsomes metabolic stability, human. The format is in vitro ADME. For orientation: Liver microsomes are vesicles of endoplasmic reticulum, rich in cytochrome P450 enzymes.
The nature of data set [2]: Liver microsomes metabolic stability, mouse. It counts as in vitro ADME. Summed up: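 Mouse liver microsomes at 0.5 mg/mL final protein in K/Mg buffer. Test compound went from a 10 mM stock in ACN into a 1.5 µM spiking solution containing 0.75 mg/mL microsomes. After 5 min pre-incubation at 37 °C, reactions were started with 6 mM NADPH stock. They were quenched with ACN containing internal standard at 0, 5, 15, 30 and 45 min, then shaken and centrifuged.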

The nature of data set [3]: Pharmacokinetics after p.o. and i.v. administration. The format is in vivo. Conditions: mouse.

`CC(C)(C)[C@H](NC(=O)C(F)(F)F)C(=O)N1C[C@@H]2CCC[C@@H]2[C@H]1C(=O)N[C@H](C#N)C[C@@H]1CCNC1=O` [1a, (1S,3aR,6aS)-N-((S)-1-cyano-2-((S)-2-oxopyrrolidin-3-yl)ethyl)-2-((S)-3,3-dimethyl-2-(2,2,2-trifluoroacetamido)butanoyl)octahydrocyclopenta[c]pyrrole-1-carboxamide] had an RNA copy inhibition% in the data set on SARS-CoV-2 (1 μM compound, preliminary screening) of 70%. Also, in the data set on SARS-CoV-2, the “antiviral activity relative to nirmatrelvir” value is 2 fold. For the same compound, in data set [1], the CLint scaled at 1 µM is 22 mL/min/kg, the half-life at 1 µM was 78.9 min and the “metabolic stability (in words)” value is reported as “moderate metabolic stability”. Also, in data set [2], the CLint scaled at 1 µM is 368 mL/min/kg, the half-life at 1 µM was 14.8 min and the “metabolic stability (in words)” value is on record as “susceptible to metabolic effects”. Besides, in data set [3] (male, plasma, iv, 10 mg/kg), the area under the curve AUC(0-inf) came out at 2670 ng·h/mL, the AUC(0-t) amounted to 2670 ng·h/mL, the MRT inf came to 14.4 min and the clearance stood at 69.3 mL/min/kg. Besides, the half-life in data set [3] (male, plasma, iv, 10 mg/kg) is 66 min. Besides, in data set [3] (male, plasma, oral, 20 mg/kg), the bioavailability was 22.8%. Moreover, in data set [3] (male, plasma, po, 20 mg/kg), the AUC(0-inf) came to 1220 ng·h/mL, the AUC(0-t) stood at 1220 ng·h/mL, the Cmax came to 1310 ng/mL and the MRT inf was found to be 52.8 min. For the same compound, in data set [3] (male, plasma, po, 20 mg/kg), the time of peak concentration (Tmax) was 25.2 min and the half-life is 60 min. Further, the Vss_obs in data set [3] (i.v. (10 mg/kg)) is recorded as 1011.00 mL/kg.
Regarding `CC(C)(C)[C@H](NS(=O)(=O)C(F)(F)F)C(=O)N1C[C@H]2[C@@H]([C@H]1C(=O)N[C@H](C#N)C[C@@H]1CCNC1=O)C2(C)C` [2b, (1R,2S,5S)-N-((S)-1-cyano-2-((S)-2-oxopyrrolidin-3-yl)ethyl)-3-((S)-3,3-dimethyl-2-((trifluoromethyl)sulfonamido)butanoyl)-6,6-dimethyl-3-azabicyclo[3.1.0]hexane-2-carboxamide], the “antiviral activity relative to nirmatrelvir” value in the data set on SARS-CoV-2 is 4 fold. Also, in data set [1], the CLint scaled at 0.75 h, 1 µM came to 2.67 mL/min/kg and the “metabolic stability (in words)” value was “stable”. In addition, in data set [2], the CLint scaled at 0.75 h, 1 µM was 55.8 mL/min/kg and the “metabolic stability (in words)” value is listed as “moderate metabolic stability”. Moreover, the clearance in data set [3] (male, plasma, iv, 10 mg/kg) came to 41 mL/min/kg.
`CC(C)(C)[C@H](NC(=O)C(F)(F)F)C(=O)N1C[C@H]2[C@@H]([C@H]1C(=O)N[C@H](C#N)C[C@@H]1CCNC1=O)C2(C)C` [Nirmatrelvir, reference compound] showed a CLint scaled at 0.75 h, 1 µM in data set [2] of 1180 mL/min/kg. In data set [3] (male, plasma, iv, 10 mg/kg), this compound gave a clearance of 50.1 mL/min/kg.

Broadly, the CLint scaled is the rate of metabolic loss divided by the concentration. In general, half-life refers to the time needed for the level to fall by half in the phase considered. Higher therefore signals slow decline. A word on the AUC(0-inf): it is total exposure, with the tail of the curve extrapolated. The low end stands for less exposure, the high end for more exposure. The AUC(0-t) is the area under the concentration-time curve up to a stated or last time point. Lower therefore signals low exposure. What is called MRT inf is the average time that molecules of a dose stay in the body. As usually defined, the bioavailability is dose-corrected exposure relative to a reference, in per cent. A high value points to good availability. For orientation: Cmax means the peak of the concentration-time curve. A word on the Tmax: it is the time at which the peak concentration occurs.
